The record followed here is ChEMBL document CHEMBL2176919, “Design, synthesis, and biological evaluation of 17-cyclopropylmethyl-3,14β-dihydroxy-4,5α-epoxy-6β-[(4'-pyridyl)carboxamido]morphinan derivatives as peripheral selective μ opioid receptor Agents” (J Med Chem, 2012).

The Emax is the maximal effect, on the per cent scale that the assay sets. One may read the Ki as a dissociation constant, usually derived from enzyme kinetics or from competition with a known ligand. Higher therefore signals weaker binding. What is called EC50 is the concentration at which the effect is half-maximal. Usually ED50 stands for the dose at which the effect has come halfway, by size or by number of responders. A low value points to an effect at a small dose.

The structures appear in SMILES notation. Activity calls are given as the source filed them.

For data set [1], the target named is T1, Mu-type opioid receptor (Homo sapiens, UniProt P35372). Description: Agonist activity at mu opioid receptor expressed in CHO cells assessed as stimulation of [35S]-GTP-gammaS binding relative to DAMGO. The class given is cell-based. (GTPγS resists hydrolysis and so accumulates on activated G proteins.)
Data set [2] in a line: Selectivity ratio of Ki for kappa opioid receptor to Ki for mu opioid receptor.
Data set [3] can be described thus: Selectivity ratio of Ki for delta opioid receptor to Ki for mu opioid receptor.
Data set [4] deals with T2, Kappa-type opioid receptor (Homo sapiens, UniProt P41145). Description: Displacement of [3H]DPN from kappa opioid receptor expressed in CHO cells after 1 hr. The class given is cell-based. For orientation: Displacement assays read how much labelled ligand stays bound in the presence of the test substance.
In data set [5] the target is T1, Mu-type opioid receptor. Description: Agonist activity at mu opioid receptor expressed in CHO cells assessed as stimulation of [35S]-GTP-gammaS binding. In kind it is cell-based. Put shortly: (§1)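 GTP[γS] functional assay in membranes of CHO cells expressing the cloned opioid receptor. Membrane protein 10 μg incubated at 30 °C with varying drug concentrations and 0.1 nM 35S-GTP[γS]: μ with 10 μM GDP for 2 h; κ and δ with 20 μM GDP for 1.5 h. Nonspecific binding defined with 10 μM unlabeled GTP[γS].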

The target in data set [6] is T3, Delta-type opioid receptor (Homo sapiens, UniProt P41143). Description: Displacement of [3H]NTI from delta opioid receptor expressed in CHO cells after 1 hr. The class given is cell-based.
The target of data set [7] is T1, Mu-type opioid receptor. Description: Displacement of [3H]Naloxone from mu opioid receptor expressed in CHO cells after 1 hr. In kind it is cell-based.
The subject of data set [8] is Caco-2. Description: Apparent permeability of the compound across human Caco2 cells. The class given is ADME, cell-based. Put shortly:
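Caco-2 cells (passages 45–47) grown 22 days on 0.4 μm Transwell filters seeded at 80 000 cells/cm2, in DMEM with 10% FBS, antibiotics and nonessential amino acids. Drug in HEPES-buffered (10 mM) HBSS was added apically or basolaterally, and the receiver side was sampled up to 2 h. Samples were quantified by HPLC-UV. Papp = J/(A·Ci).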
(Caco-2 monolayers are a common model of the intestinal barrier.)

Data set [9] has as its system Mus musculus. Description: Inhibition of morphine-induced decrease in gastrointestinal motility in sc dosed Swiss-Webster mouse. The class given is functional. Put shortly: (§2)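 GI transit assay in male Swiss-Webster mice, groups of four or six. Compound or saline was given sc at time zero, then morphine (2 or 10 mg/kg) sc 5 min later. A charcoal meal was gavaged 20 min after morphine. Mice were killed 30 min after the meal, and charcoal distance was expressed as a percentage of small-intestine length from pylorus to cecum. Significance was tested by one-way ANOVA with Dunnett's test.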

Data set [10] relates to Mus musculus. Description: Effect on gastrointestinal motility in Swiss-Webster mouse at 10 mg/kg, sc. The class given is functional, organism-based. Set-up: dose 10 mg/kg.
For data set [11], the system named is Mus musculus. Description: Inhibition of morphine-induced decrease in gastrointestinal motility in Swiss-Webster mouse at 10 mg/kg, sc. The class given is functional, organism-based. Set-up: dose 10 mg/kg. The method, boiled down:
as §2

Data set [12] concerns Mus musculus. Description: Toxicity in morphine-pelleted Swiss-Webster mouse assessed as diarrhea up to 10 mg/kg, sc. In kind it is organism-based. Set-up: dose 10 mg/kg, route subcutaneous. Particulars: in vivo.
Data set [13] has as its system Mus musculus. Description: Inhibition of morphine-induced decrease in gastrointestinal motility in sc dosed morphine-pelleted Swiss-Webster mouse. The class given is functional.
Data set [14] deals with Mus musculus. Description: Inhibition of morphine-induced antinociceptive activity in Swiss-Webster mouse assessed as thermal-stimulus induced tail flick latency at 10 mg/kg. The class given is functional, organism-based. Set-up: dose 10 mg/kg.
Data set [15] relates to Mus musculus. Description: Antinociceptive activity in Swiss-Webster mouse assessed as thermal-stimulus induced tail flick latency at 10 mg/kg relative to morphine. The class given is functional. The method, boiled down:
(§3)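 Warm-water tail flick test in male Swiss-Webster mice (25–30 g) with a 56 ± 0.1 °C bath. Only mice with a 2–4 s baseline latency were used, and a 10 s cutoff was applied. Latency was read after drug treatment. %MPE = [(test − control latency)/(10 − control latency)] × 100, computed per mouse with at least six mice per drug.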

The target in data set [16] is T3, Delta-type opioid receptor. Description: Agonist activity at delta opioid receptor expressed in CHO cells assessed as stimulation of [35S]-GTP-gammaS binding relative to SNC80. The class given is functional, cell-based.
Data set [17] has as its target T3, Delta-type opioid receptor. Description: Agonist activity at delta opioid receptor expressed in CHO cells assessed as stimulation of [35S]-GTP-gammaS binding. In kind it is functional, cell-based. The method, boiled down:
as §1

In data set [18] the target is T2, Kappa-type opioid receptor. Description: Agonist activity at kappa opioid receptor expressed in CHO cells assessed as stimulation of [35S]-GTP-gammaS binding relative to U50,488H. The class given is functional, cell-based.
Data set [19] has as its target T2, Kappa-type opioid receptor. Description: Agonist activity at kappa opioid receptor expressed in CHO cells assessed as stimulation of [35S]-GTP-gammaS binding. In kind it is functional, cell-based. The method, boiled down:
as §1

Data set [20] relates to Mus musculus. Description: Antinociceptive activity in Swiss-Webster mouse assessed as thermal-stimulus induced tail flick latency at 10 mg/kg. In kind it is functional. The method, boiled down: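 Male Swiss-Webster mice, 25–30 g, allowed 18 h to recover from transport. Warm-water tail flick, bath at 56 ± 0.1 °C; only mice with 2–4 s baseline latency used. Latency retested after drug at the appropriate time, 10 s cutoff. Expressed as %MPE = [(test − control latency)/(10 − control latency)] × 100, calculated per mouse, at least six mice per drug.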

Data set [21] deals with Mus musculus. Description: Inhibition of morphine-induced decrease in gastrointestinal motility in morphine-pelleted Swiss-Webster mouse at 0.3 to 10 mg/kg, sc. The class given is functional, organism-based.
Data set [22] concerns Mus musculus. Description: Inhibition of morphine-induced antinociceptive activity in Swiss-Webster mouse assessed as thermal-stimulus induced tail flick latency up to 30 mg/kg. In kind it is functional, organism-based. Set-up: dose 30 mg/kg.
In data set [23] the test system is Mus musculus. Description: Antinociceptive activity in Swiss-Webster mouse assessed as thermal-stimulus induced tail flick latency at 3 mg/kg relative to morphine. The class given is functional. Put shortly:
as §3

Data set [24] concerns the target T1, Mu-type opioid receptor. As to conditions: CHO; 100 nM.

T2 sequence (P41145 whole entry): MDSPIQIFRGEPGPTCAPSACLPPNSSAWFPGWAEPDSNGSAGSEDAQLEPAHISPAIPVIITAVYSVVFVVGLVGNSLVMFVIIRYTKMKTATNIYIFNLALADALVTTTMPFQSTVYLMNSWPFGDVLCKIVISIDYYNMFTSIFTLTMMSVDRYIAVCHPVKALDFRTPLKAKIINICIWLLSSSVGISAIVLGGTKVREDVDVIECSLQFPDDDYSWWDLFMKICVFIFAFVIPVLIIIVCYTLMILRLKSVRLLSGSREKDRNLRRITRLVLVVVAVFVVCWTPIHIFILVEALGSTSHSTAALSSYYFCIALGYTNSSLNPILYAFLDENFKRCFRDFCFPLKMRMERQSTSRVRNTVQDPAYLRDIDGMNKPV
T3 sequence (P41143 whole entry): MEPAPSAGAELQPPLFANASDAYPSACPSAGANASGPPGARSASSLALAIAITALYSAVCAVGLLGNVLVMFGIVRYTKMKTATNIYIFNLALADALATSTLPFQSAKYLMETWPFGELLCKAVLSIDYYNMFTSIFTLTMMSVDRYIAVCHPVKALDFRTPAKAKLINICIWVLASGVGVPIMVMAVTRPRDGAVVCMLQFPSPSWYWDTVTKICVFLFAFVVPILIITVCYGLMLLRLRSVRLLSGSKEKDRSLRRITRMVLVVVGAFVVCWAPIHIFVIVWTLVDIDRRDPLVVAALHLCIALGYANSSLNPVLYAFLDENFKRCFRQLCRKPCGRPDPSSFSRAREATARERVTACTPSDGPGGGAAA
T1 sequence (P35372 whole entry): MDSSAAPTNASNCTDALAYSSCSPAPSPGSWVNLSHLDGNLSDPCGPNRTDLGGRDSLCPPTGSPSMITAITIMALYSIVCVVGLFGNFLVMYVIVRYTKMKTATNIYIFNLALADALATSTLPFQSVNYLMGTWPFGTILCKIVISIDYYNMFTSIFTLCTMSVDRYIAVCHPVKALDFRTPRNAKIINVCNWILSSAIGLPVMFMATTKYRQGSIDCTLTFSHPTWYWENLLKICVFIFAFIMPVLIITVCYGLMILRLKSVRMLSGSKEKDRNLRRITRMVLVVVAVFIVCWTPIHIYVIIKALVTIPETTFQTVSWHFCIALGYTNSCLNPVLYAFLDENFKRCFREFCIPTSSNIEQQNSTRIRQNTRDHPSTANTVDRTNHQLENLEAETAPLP

Take `O=C(CCc1ccncc1)N[C@@H]1CC[C@@]2(O)[C@H]3Cc4ccc(O)c5c4[C@@]2(CCN3CC2CC2)[C@H]1O5`: the maximum response (Emax) in data set [1] is 22.6%. Besides, the Ratio Ki was found to be 2.9 in [2] and 516 in data set [3].
Taken in the same sequence, the figures for `O=C(N[C@@H]1CC[C@@]2(O)[C@H]3Cc4ccc(O)c5c4[C@@]2(CCN3CC2CC2)[C@H]1O5)c1ccncc1Br` were 23.2%, 6 and 285.
With `COc1cc(C(=O)N[C@@H]2CC[C@@]3(O)[C@H]4Cc5ccc(O)c6c5[C@@]3(CCN4CC3CC3)[C@H]2O6)ccn1`, the Ki in data set [4] amounted to 0.46 nM; in data set [6], 160 nM; in [7], 0.6 nM. The Emax in [1] is 25.3%. In addition, the EC50 in data set [5] was 7.89 nM. Besides, the figures for the Ratio Ki in data set [2] and in [3] were 0.8 and 267, respectively.
Consider `C[N@+]1(CC2CC2)CC[C@]23c4c5ccc(O)c4O[C@H]2C(=O)CC[C@@]3(O)[C@H]1C5`, for which the results for the Ratio Ki in data set [2] and in data set [3] were 10 and 24, respectively.
`Cc1cc(C(=O)N[C@@H]2CC[C@@]3(O)[C@H]4Cc5ccc(O)c6c5[C@@]3(CCN4CC3CC3)[C@H]2O6)ccn1`: in [1], the maximal response (Emax) amounted to 43.3%. Besides, the Ratio Ki in data set [2] was 1.5; in [3], 232.
For `N#Cc1cc(C(=O)N[C@@H]2CC[C@@]3(O)[C@H]4Cc5ccc(O)c6c5[C@@]3(CCN4CC3CC3)[C@H]2O6)ccn1`, the Ki came to 0.13 nM in [4], 75.3 nM in [6] and 1.25 nM in data set [7]. Besides, the maximum response (Emax) in data set [1] turned out to be 43.1%. Moreover, the EC50 in data set [5] stood at 10 nM. The Ratio Ki in data set [2] was determined as 0.1; in data set [3] it was 60.
With `O=C(Cc1ccncc1)N[C@@H]1CC[C@@]2(O)[C@H]3Cc4ccc(O)c5c4[C@@]2(CCN3CC2CC2)[C@H]1O5`, the Emax in [1] is 32.8%. For the same compound, the results for the Ratio Ki in data set [2] and in data set [3] were 10.6 and 1020, respectively.
As to `O=C(N[C@@H]1CC[C@@]2(O)[C@H]3Cc4ccc(O)c5c4[C@@]2(CCN3CC2CC2)[C@H]1O5)c1ccnnc1`, the inhibition constant (Ki) worked out at 1.57 nM in data set [4], 420 nM in [6] and 2.07 nM in data set [7]. The Emax in data set [1] was 27.6%. In data set [5], the EC50 is 28.3 nM. In addition, the Ratio Ki in data set [2] was determined as 0.7; in data set [3] it was 203.
On to `Cc1cnccc1C(=O)N[C@@H]1CC[C@@]2(O)[C@H]3Cc4ccc(O)c5c4[C@@]2(CCN3CC2CC2)[C@H]1O5`, for which the Papp entry in data set [8] is listed as “permeable”. Moreover, the ED50 stood at 7.85 mg/kg in [9] and 0.03 mg/kg in [13]. The result in data set [10] was Active. Further, in data set [11], the inhibition entry was “Active”. Moreover, the Activity result in data set [12] is “Non-toxic”. For the same compound, the inhibition result in data set [13] is “Dose-dependent effect”. Further, the inhibition entry in [14] was “inactive”. The MPE in [15] amounted to 4.4%. Further, the Emax was 90.2% in data set [16], 31.4% in data set [18] and 30.6% in data set [1]. The EC50 is 38.6 nM in [17] and 26.4 nM in data set [19]. Also, the Ratio Ki in [2] turned out to be 166; in [3] it was 470.
In the case of `O=C(N[C@@H]1CC[C@@]2(O)[C@H]3Cc4ccc(O)c5c4[C@@]2(CCN3CC2CC2)[C@H]1O5)c1ccncc1Cl`, the Emax in data set [1] came out at 24.9%. In addition, the Ratio Ki in data set [2] is 30; in [3], 746.
As to `CN1CC[C@]23c4c5ccc(O)c4O[C@H]2[C@@H](O)C=C[C@H]3[C@H]1C5` [MORPHINE], the MPE in [20] is 100%.
For `CN1CCC(C(=O)N[C@@H]2CC[C@@]3(O)[C@H]4Cc5ccc(O)c6c5[C@@]3(CCN4CC3CC3)[C@H]2O6)CC1`, in data set [1], the Emax is 37.2%. Besides, the Ratio Ki in data set [2] was determined as 7.5; in data set [3], 2970.
As for `O=C(N[C@@H]1CC[C@@]2(O)[C@H]3Cc4ccc(O)c5c4[C@@]2(CCN3CC2CC2)[C@H]1O5)c1ccncc1`, in [18], the Emax was determined as 45.5%. In addition, in [19], the EC50 came out at 28.8 nM.
In the case of `O=C(CNC(=O)c1ccncc1)N[C@@H]1CC[C@@]2(O)[C@H]3Cc4ccc(O)c5c4[C@@]2(CCN3CC2CC2)[C@H]1O5`, the Papp entry in data set [8] was “permeable”. For the same compound, the result in data set [10] was Active. In addition, the inhibition result in [11] and in [22] was “inactive” each time. The Activity entry in data set [12] is “Non-toxic”. For the same compound, the inhibition result in data set [21] is “Active”. In data set [13], this compound displayed an ED50 of 0.08 mg/kg. Besides, the MPE in data set [23] came to 11.2%. Further, the Emax in [16] was 84.3%; in data set [18], 23.5%; in data set [1] it was 22.6%. The figures for the EC50 in [17] and in data set [19] were 19 nM and 25 nM, respectively.
With `O=C(N[C@@H]1CC[C@@]2(O)[C@H]3Cc4ccc(O)c5c4[C@@]2(CCN3CC2CC2)[C@H]1O5)c1ccnc(Br)c1`, the Emax in data set [1] came to 50.8%. Moreover, the Ratio Ki turned out to be 0.3 in data set [2] and 276 in data set [3].
Turning to `C[C@@H](O)[C@H](NC(=O)[C@H]1NC(=O)[C@H]([C@@H](C)O)NC(=O)[C@H](CCCNC(=N)N)NC(=O)[C@@H](Cc2c[nH]c3ccccc23)NC(=O)[C@H](Cc2ccc(O)cc2)NC(=O)[C@@H](NC(=O)[C@H](N)Cc2ccccc2)CSSC1(C)C)C(N)=O`, the Emax in data set [24] turned out to be 1.99%.
Consider `O=C(N[C@@H]1CC[C@@]2(O)[C@H]3Cc4ccc(O)c5c4[C@@]2(CCN3CC2CC2)[C@H]1O5)c1ccnc(Cl)c1`, for which the Emax in [1] was determined as 58.2%. Also, the figures for the Ratio Ki in data set [2] and in [3] were 1.5 and 6110, respectively.
In the case of `COc1cnccc1C(=O)N[C@@H]1CC[C@@]2(O)[C@H]3Cc4ccc(O)c5c4[C@@]2(CCN3CC2CC2)[C@H]1O5`, the inhibitory constant (Ki) in data set [4] was determined as 4.28 nM; in [6], 104 nM; in data set [7] it was 0.43 nM. Further, the Ratio Ki in data set [2] amounted to 10; in data set [3] it was 242.
